# L major viab: Leishmania major promastigote growth inhibition; Leishmania major promastigotes, resazurin fluorescence viability; inhibition, % at 10 µM; hit rate 9% among 200,000; AID 1063; in the data active means inhibition above about 50%;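 further: promastigotes grown with compound for 44 hours at 28 °C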
# CHOP inh: blocks CHOP induction under ER stress; CHO-K1 CHOP-promoter luciferase, tunicamycin-induced, 15-18 h; inhibition, % at 10 µM; hit rate 3.8% among 220,000; AID 2732;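 active means compounds that reduced the stress-induced luciferase reporter signal by more than about 70% of percent inhibition, limit read from the data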;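 further: 0% = tunicamycin plus vehicle and 100% = wells without tunicamycin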
# Dynein transport: dynein cargo transport inhibition; 3617.4 mouse cells, GR-EGFP nuclear translocation imaging; test concentration mostly 20 µM; stimulated with dexamethasone, 1 µM; stronger effect = lower value; z-score, hits read low; hit rate 0.47% among 220,000; AID 1381;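 active means plate z-score of nuclear minus cytoplasmic receptor signal below a set negative limit, without overly bright fluorescence or cell loss, cut at about -3.5 in these data, passing the limit was not always enough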;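 further: z-score of nuclear minus cytoplasmic ring GR-EGFP intensity difference per well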
#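 Buffer or medium: tetracycline-free induction medium containing charcoal-stripped FBS / Reagent: dexamethasone agonist, 1.0 µM final, for 30 min / Technique: automated 10x imaging of fixed Hoechst-stained cells / Times: induction 48 h, compound 1 h, agonist 30 min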
# UPR XBP1 act: adaptive UPR (XBP1) activation; CHO-XBP1 luciferase reporter, IRE1-XBP1 UPR activation, luminescence; percent of tunicamycin response, DMSO as zero; activation, % at 20 µM; hit rate 0.33% among 330,000; AID 463104;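 active means versus positive control, 20 µM dose yields 30% or more activation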;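 further: 100% = tunicamycin at 10 µg/mL and 0% = DMSO only wells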
#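 Material: CHO cell line with stable XBP1 luciferase reporter; buffer or medium: F12 medium containing 10% fetal bovine serum; compound: single point, 20 µM final compound, 1% DMSO; incubation: 6 h treatment, 37 °C; measured by: glow luminescence from Steady-Glo reagent; evaluation: activation, % of tunicamycin; control set: tunicamycin high, DMSO low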
# T cruzi repl: blocks replication of Trypanosoma cruzi | hit rate 1.4% among 300,000 | inhibition, % (concentration not given with the values) | T. cruzi beta-gal in NIH3T3, luminescence, 90 h;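 active means mean inhibition across valid replicates above about 55%, limit read from the data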;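 further: signal also drops with host cell toxicity which is not excluded here; 0% = plate median of DMSO wells and 100% = zero luminescence signal; higher percent means less beta-gal luminescence so fewer parasites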
#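 System – NIH/3T3 host cells with β-galactosidase reporter T. cruzi · Doses – single 50 nL compound addition per well in DMSO · Reagent – 5000 T. cruzi trypomastigotes/well · Medium – Low-serum DMEM with 2% FBS · Timing – ≥90 h infection period, 3 h prior cell attachment · Evaluation – parasite load inhibition, % · Technique – GalScreen luminescence, 60 min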
# UPR CHOP act: activators of apoptotic arm of unfolded protein response (CHOP). activation, % at 10 µM. CHO-CHOP luciferase reporter, UPR activation, luminescence; percent of tunicamycin response over DMSO baseline. hit rate 0.34% among 330,000;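 active means at 10 µM dose, activation of 40% or more, normalized to positive control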;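 further: 100% = tunicamycin at 10 µg/mL and 0% = DMSO alone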
#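 Dosing – one dose, 10 µM in 0.5% DMSO · System – CHO-CHOP cells, stable luciferase reporter of PERK-eIF2a-CHOP signalling · Input – 500 cells/well · Control set – tunicamycin 10 µg/mL final as positive, DMSO-only wells as negative · Timing – 6 h compound treatment, 37 °C · Measure – % activation vs tunicamycin · Technique – luminescence read with Steady-Glo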
# UPR CHOP confirm: confirmation of apoptotic unfolded protein response (CHOP) activators; shares compounds with UPR CHOP act; CHO-CHOP cells, CHOP-luciferase reporter luminescence; percent of tunicamycin response, DMSO as zero; activation, % at 10 µM; hit rate 64% among 1,000; AID 463112; in the data active means activation above about 33%;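 further: 0% = DMSO wells and 100% = tunicamycin 10 µg/mL wells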
# XBP1 UPR conf: confirmation of adaptive unfolded protein response (XBP1) activators; shares compounds with UPR XBP1 act; CHO-XBP1 IRE1-XBP1 luciferase reporter, luminescence; activation, % at 20 µM; hit rate 63% among 1,000;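 active means reporter signal at least 30% of the positive control's activation in two or more of four replicate wells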;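 further: plate controls were DMSO negative control for no effect and tunicamycin 10 µg/mL positive control for full effect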
# The depositor's hits bear a star; . = no result shown. Shown is part of a subset that was picked to be rich in hits.
SMILES,L major viab,CHOP inh,Dynein transport,UPR XBP1 act,T cruzi repl,UPR CHOP act,UPR CHOP confirm,XBP1 UPR conf
Cn1c(C(=O)NC2CCCCC2)cc2sccc21,4.0,34.9,1.79,5.1,-17.1,1.1,.,.
CCOC(=O)/C=c1\s/c(=C\c2ccc3cc(OC)ccc3c2)c(=O)n1CC(=O)NCC1CCCO1 (stereo unspecified),-0.3,-47.5,1.91,370.9*,-7.6,85.8*,131.3*,580.2*
COc1ccc(N(CC(=O)NC2CCCC2)C(=O)Cn2nnc(-c3ccc(OC)c(OC)c3)n2)c(OC)c1,.,.,.,-2.3,-10.3,-1.6,.,.
C/C(=N\OCc1ccc(C#N)cc1)c1ccc(S(=O)(=O)N(C)C)cc1,.,.,.,3.9,4.6,40.9*,5.9,.
N#Cc1ccccc1OCC(=O)Nc1ccccc1C(=O)NC1CC1,.,.,.,3.4,-0.6,0.4,.,.
O=C(CSc1cccc[n+]1[O-])c1ccc(Cl)s1,0.5,12.7,-1.03,-1.6,-28.4,0.9,.,.
COc1ccc(/C=C2\CN(Cc3ccccc3)C/C(=C\c3ccc(OC)c(O)c3)C2=O)cc1O,.,.,.,-8.3,6.7,50.9*,42.6*,.
Oc1ccc(/C=N/Nc2cc(N3CCOCC3)nc(N3CCOCC3)n2)cc1O,-11.0,-82.2,-0.521,58.7*,5.9,267.6*,100.0*,42.0*
CCCn1nc(C(=O)NNC(=O)CCCOc2ccc(OC)cc2)c2ccccc2c1=O,.,.,.,-0.6,.,-1.2,.,.
O=C(N/N=C/c1ccc(O)c(O)c1)c1ccc(CSc2cccc3cccnc23)cc1,-4.8,-6.8,0.668,50.8*,-19.3,106.2*,23.4,54.4*
CC1(C)c2[nH]c3ccccc3c2C[C@@H]2C(=O)N(Cc3ccccc3)C(=O)N21,.,.,.,-1.3,-6.2,0.5,.,.
CCCC(=O)N1CCCC(C(=O)c2cccc(OC(C)C)c2)C1 (stereo unspecified),.,.,.,.,-4.7,.,.,.
COCCNC(=O)c1noc2c1CCc1cc(OC)ccc1-2,-9.8,-26.2,-0.577,-1.6,12.0,-0.3,.,.
N#Cc1c(-c2ccccc2)no[n+]1[O-],.,-2.8,.,.,.,.,.,.
C[C@@H]1CC2OC(=O)[C@@]3(C)C(=O)CC[C@@](C)(C23)[C@@]1(O)CCc1ccoc1 (stereo partly specified),.,.,.,-7.5,-0.2,1.2,.,.
Cc1[nH]c2ccccc2c1CN1CCC(Cc2ccccc2)CC1,100.4*,-70.1,-1.02,33.2*,93.9*,45.9*,46.8*,20.7
FC(F)(F)c1nnc2c(Sc3ccc(Cl)cc3)nc3ccccc3n12,-1.4,71.3*,3.09,59.4*,46.3,84.1*,127.1*,55.3*
O=C1S/C(=C\C=C\c2ccco2)C(=O)N1c1ccc(O)cc1,1.7,34.4,-1.38,36.8*,11.3,168.1*,3.9,2.0
CC/C(=N/O)c1cnnc(SC)n1,-3.0,15.4,0.515,1.9,-3.4,0.2,.,.
CCOc1cccc(OCCOCCN(C)C)c1,-4.8,20.4,-0.667,1.9,8.9,-1.1,.,.
C=CCC(C)(NCc1ccccc1)c1ccccc1 (stereo unspecified),2.4,65.3,1.24,-0.1,13.2,1.4,.,.
O=C(CCc1nc(-c2ccccc2Cl)no1)Nc1cccnc1,.,.,.,0.3,1.6,1.7,.,.
Clc1ccc(-c2nnc(-c3ccc(Br)cc3)c(N3CCSCC3)n2)cc1,26.9,41.4,-0.522,0.9,8.4,2.1,.,.
CCOc1ccc(NC(=S)NC(=O)/C=C/c2ccc(OC)c(OC)c2)c([N+](=O)[O-])c1,-2.7,80.6*,-0.0372,167.7*,6.9,60.6*,48.9*,251.1*
CCN(CC)S(=O)(=O)c1ccc(N/N=C(\C)c2ccc3c(c2)OCO3)c([N+](=O)[O-])c1,37.6,92.5*,0.0783,210.6*,-4.8,155.0*,62.6*,155.4*
SMILES,L major viab,CHOP inh,Dynein transport,UPR XBP1 act,T cruzi repl,UPR CHOP act,UPR CHOP confirm,XBP1 UPR conf
Cn1c(=O)c2c(SCC(=O)Nc3cccc(F)c3)nc(-c3ccco3)nc2n(C)c1=O,.,.,.,481.2*,-19.3,157.5*,-0.5,4.2
O=C(NCCN1CCCC1)C1CCC(=O)N(CCCN2CCOCC2)C1 (stereo unspecified),.,.,.,-3.4,-16.6,4.7,.,.
Cn1c2ccccc2c2cc(/C=N/NC(=O)c3cc(O)ccc3O)ccc21,.,.,.,33.4*,-3.9,168.8*,84.1*,87.2*
COc1ccc(C2/C(=C(/O)c3ccc(C)cc3)C(=O)C(=O)N2C)c(OC)c1 (stereo unspecified),.,.,.,0.1,-2.4,-0.5,.,.
COc1cc(Br)cc(/C=C/c2ccc3cccc(O)c3n2)c1O,.,.,.,11.6,33.7,0.9,.,.
COc1ccccc1-c1nnc(Nc2nc3c(OC)cccc3s2)o1,97.9*,.,-1.18,15.3,62.8*,71.5*,109.5*,.
O=C1CCCc2oc3c(cc(NS(=O)(=O)c4ccc5c6c(cccc46)C(=O)N5)c4ccccc43)c21,.,9.7,-0.365,3.1,29.8,-1.4,.,.
Cc1ccc(-c2csc(NC(=O)c3cc([N+](=O)[O-])ccc3N3CCOCC3)n2)cc1,5.3,-6.3,-0.466,-1.5,8.6,2.2,.,.
CC1CCCCC1N1CN=C(Nc2nc3ccccc3s2)NC1 (stereo unspecified),3.6,67.1,2.96,90.3*,29.6,45.6*,86.4*,99.0*
Cc1ccc(-c2nc(N/N=C/c3cccc([N+](=O)[O-])c3)c3ccccc3n2)cc1,0.6,80.7*,-0.53,193.9*,17.3,164.6*,89.4*,223.3*
Cc1ccc(C(C)C)c(OCc2ccc(C(=O)N/N=C/c3ccc(O)c(O)c3)cc2)c1,100.4*,83.9*,-0.409,85.9*,-1.3,102.2*,56.9*,54.4*
CCCCOc1ccc(C(=O)N(C)CC(=O)Nc2ccc(C)cc2)cc1,.,.,.,3.7,-7.4,-1.3,.,.
CCOc1cc(/C=C2/NC(=S)NC2=O)ccc1OCc1ccc([N+](=O)[O-])cc1,-1.8,29.8,0.314,126.9*,-1.6,165.0*,25.6,39.4*
Cc1cc(NC(=O)c2cc(-c3ccccn3)nc3ccc(Br)cc23)no1,.,.,.,34.1*,9.3,58.4*,61.2*,32.6*

# High-throughput results from PubChem.
